Data on one compound can be found in ChEMBL document CHEMBL1124260, “Synthesis and antitumor activity of quaternary ellipticine glycosides, a series of novel and highly active antitumor agents” (1988).

Experiment [1] concerns Mus musculus. Nature of the experiment: Antitumor activity against ip implanted L1210 leukemia in mouse after ip administration of 60 mg/kg for 5 days expressed as increase in mean life span. The class given is functional. As to conditions: 120 h, route intraperitoneal. Put shortly:
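Drug was dissolved in 0.9% NaCl, diluted just before use and given ip once daily for 5 consecutive days, starting 24 h after transplant. ILS % = mean survival time of treated vs control mice, observed for 80 days.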

The subject of experiment [2] is Mus musculus. Nature of the experiment: Number of survivors out of 6 ip implanted L1210 leukemia mouse tested after 80 days at 60 mg/kg. It is filed as functional. As to conditions: route intraperitoneal. Put shortly:
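Female BDF1 mice implanted ip with ascitic fluid holding 10^5 L1210 cells. Saline-dissolved drug given ip daily on days 1-5, starting 24 h after implant. Six mice per dose group, followed 80 days. Survivors/total counted at day 80; ILS % from mean survival time vs controls.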

What is called ILS is how much longer treated animals lived than controls. High values mean much gain in survival, low ones little gain in survival. As to `CC(=O)OC1C(C)OC([n+]2ccc3c(C)c4[nH]c5ccc(O)cc5c4c(C)c3c2)C(OC(C)=O)C1OC(C)=O.[Br-]` (configuration not stated), in the experiment with Mus musculus [1], the ILS at 60 mg/kg is 89%. In the experiment on Mus musculus [2], the Cures is on record as 0.
